{"source": "ChEMBL document CHEMBL1137764", "about": "“Design, synthesis, antibacterial activity and physicochemical parameters of novel N-4-piperazinyl derivatives of norfloxacin” (Bioorg Med Chem, 2009)", "key": {"[1]": {"tested_on": "Pseudomonas aeruginosa", "experiment": "Antimicrobial activity against Pseudomonas aeruginosa at 16 ug/ml after 24 hrs by agar diffusion technique", "type": "functional", "details": "read-out: DIZ", "method_in_brief": "(§1)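 Strains came from a university microbiology department. Inocula were 10⁶ CFU/mL. Mueller-Hinton agar was seeded with culture, poured 3–4 mm thick, and 10 mm cups were bored. Compounds were dissolved in DMF (10 mg/mL stock), diluted, and the solution was placed in the cups. Plates were incubated at 37 °C overnight. Inhibition zone diameter (mm) was read at 24 h.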"}, "[2]": {"tested_on": "Staphylococcus aureus", "experiment": "Antimicrobial activity against Staphylococcus aureus at 64 ug/ml after 24 hrs by agar diffusion technique", "type": "functional", "details": "read-out: DIZ", "method_in_brief": "as §1"}, "[3]": {"experiment": "Octanol-phosphate buffer partition coefficient, log D at pH 7.4 by spectrophotometry", "type": "physicochemical", "method_in_brief": "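Shake-flask method. A 0.2 mg/mL stock was diluted into pH 7.4 phosphate buffer and mixed with an equal volume of n-octanol, phases mutually presaturated and protected from light. Samples were vortexed 3 min, then shaken 5 h at 25 °C. Both phases were assayed by UV at 270–280 nm. D is the molar concentration ratio, octanol to aqueous.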"}, "[4]": {"tested_on": "Staphylococcus aureus", "experiment": "Antimicrobial activity against Staphylococcus aureus at 16 ug/ml after 24 hrs by agar diffusion technique", "type": "functional", "details": "read-out: DIZ", "method_in_brief": "as §1"}, "[5]": {"tested_on": "Escherichia coli", "experiment": "Antimicrobial activity against Escherichia coli after 24 hrs by agar diffusion technique", "type": "functional", "method_in_brief": "(§2)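 Agar cup diffusion on Mueller-Hinton agar seeded from 10⁶ CFU/mL suspensions, with 10 mm cups in a 3–4 mm layer. Compounds were in DMF (10 mg/mL stock) at several concentrations. Plates were incubated at 37 °C and zones measured after 24 h. MIC was taken as the intercept of the plot of log concentration against inhibition zone diameter.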"}, "[6]": {"tested_on": "Staphylococcus aureus", "experiment": "Antimicrobial activity against Staphylococcus aureus at 512 ug/ml after 24 hrs by agar diffusion technique", "type": "functional", "details": "read-out: DIZ", "method_in_brief": "as §1"}, "[7]": {"tested_on": "Staphylococcus aureus", "experiment": "Antimicrobial activity against Staphylococcus aureus at 128 ug/ml after 24 hrs by agar diffusion technique", "type": "functional", "details": "read-out: DIZ", "method_in_brief": "as §1"}, "[8]": {"tested_on": "Escherichia coli", "experiment": "Antimicrobial activity against Escherichia coli at 128 ug/ml after 24 hrs by agar diffusion technique", "type": "functional", "details": "read-out: DIZ", "method_in_brief": "as §1"}, "[9]": {"tested_on": "Staphylococcus aureus", "experiment": "Antimicrobial activity against Staphylococcus aureus at 4 ug/ml after 24 hrs by agar diffusion technique", "type": "functional", "details": "read-out: DIZ", "method_in_brief": "as §1"}, "[10]": {"tested_on": "Pseudomonas aeruginosa", "experiment": "Antimicrobial activity against Pseudomonas aeruginosa at 4 ug/ml after 24 hrs by agar diffusion technique", "type": "functional", "details": "read-out: DIZ", "method_in_brief": "as §1"}, "[11]": {"tested_on": "Klebsiella pneumoniae", "experiment": "Antimicrobial activity against Klebsiella pneumoniae at 16 ug/ml after 24 hrs by agar diffusion technique", "type": "functional", "details": "read-out: DIZ", "method_in_brief": "as §1"}, "[12]": {"tested_on": "Klebsiella pneumoniae", "experiment": "Antimicrobial activity against Klebsiella pneumoniae at 128 ug/ml after 24 hrs by agar diffusion technique", "type": "functional", "details": "read-out: DIZ", "method_in_brief": "as §1"}, "[13]": {"tested_on": "Escherichia coli", "experiment": "Antimicrobial activity against Escherichia coli at 16 ug/ml after 24 hrs by agar diffusion technique", "type": "functional", "details": "read-out: DIZ", "method_in_brief": "as §1"}, "[14]": {"tested_on": "Escherichia coli", "experiment": "Antimicrobial activity against Escherichia coli at 64 ug/ml after 24 hrs by agar diffusion technique", "type": "functional", "details": "read-out: DIZ", "method_in_brief": "as §1"}, "[15]": {"tested_on": "Pseudomonas aeruginosa", "experiment": "Antimicrobial activity against Pseudomonas aeruginosa at 128 ug/ml after 24 hrs by agar diffusion technique", "type": "functional", "details": "read-out: DIZ", "method_in_brief": "as §1"}, "[16]": {"tested_on": "Klebsiella pneumoniae", "experiment": "Antimicrobial activity against Klebsiella pneumoniae at 4 ug/ml after 24 hrs by agar diffusion technique", "type": "functional", "details": "read-out: DIZ", "method_in_brief": "as §1"}, "[17]": {"tested_on": "Escherichia coli", "experiment": "Antimicrobial activity against Escherichia coli at 4 ug/ml after 24 hrs by agar diffusion technique", "type": "functional", "details": "read-out: DIZ", "method_in_brief": "as §1"}, "[18]": {"tested_on": "Pseudomonas aeruginosa", "experiment": "Antimicrobial activity against Pseudomonas aeruginosa at 64 ug/ml after 24 hrs by agar diffusion technique", "type": "functional", "details": "read-out: DIZ", "method_in_brief": "as §1"}, "[19]": {"tested_on": "Pseudomonas aeruginosa", "experiment": "Antimicrobial activity against Pseudomonas aeruginosa at 512 ug/ml after 24 hrs by agar diffusion technique", "type": "functional", "details": "read-out: DIZ", "method_in_brief": "as §1"}, "[20]": {"tested_on": "Klebsiella pneumoniae", "experiment": "Antimicrobial activity against Klebsiella pneumoniae after 24 hrs by agar diffusion technique", "type": "functional", "method_in_brief": "as §2"}, "[21]": {"tested_on": "Klebsiella pneumoniae", "experiment": "Antimicrobial activity against Klebsiella pneumoniae at 64 ug/ml after 24 hrs by agar diffusion technique", "type": "functional", "details": "read-out: DIZ", "method_in_brief": "as §1"}, "[22]": {"tested_on": "Klebsiella pneumoniae", "experiment": "Antimicrobial activity against Klebsiella pneumoniae at 512 ug/ml after 24 hrs by agar diffusion technique", "type": "functional", "details": "read-out: DIZ", "method_in_brief": "as §1"}, "[23]": {"tested_on": "Staphylococcus aureus", "experiment": "Antimicrobial activity against Staphylococcus aureus after 24 hrs by agar diffusion technique", "type": "functional", "method_in_brief": "as §2"}, "[24]": {"tested_on": "Pseudomonas aeruginosa", "experiment": "Antimicrobial activity against Pseudomonas aeruginosa after 24 hrs by agar diffusion technique", "type": "functional", "method_in_brief": "as §2"}, "[25]": {"tested_on": "Escherichia coli", "experiment": "Antimicrobial activity against Escherichia coli at 512 ug/ml after 24 hrs by agar diffusion technique", "type": "functional", "details": "read-out: DIZ", "method_in_brief": "as §1"}}}
{"compound": "CCn1cc(C(=O)O)c(=O)c2cc(F)c(N3CCNCC3)cc21", "note": "[NORFLOXACIN]", "values": [{"measurement": "zone of inhibition at 16 µg/mL", "setting": "[1]", "value": 2, "unit": "mm"}, {"measurement": "zone of inhibition at 64 µg/mL", "setting": "[2]", "value": 0, "unit": "mm"}, {"measurement": "logD", "setting": "[3]", "value": -0.41}, {"measurement": "zone of inhibition at 16 µg/mL", "setting": "[4]", "value": 0, "unit": "mm"}, {"measurement": "logMIC", "setting": "[5]", "value": 1.45}, {"measurement": "MIC", "setting": "[5]; Escherichia coli, 24 h", "value": 14, "unit": "µg/mL"}, {"measurement": "zone of inhibition at 512 µg/mL", "setting": "[6]", "value": 20, "unit": "mm"}, {"measurement": "zone of inhibition at 128 µg/mL", "setting": "[7]", "value": 3, "unit": "mm"}, {"measurement": "zone of inhibition at 128 µg/mL", "setting": "[8]", "value": 6, "unit": "mm"}, {"measurement": "zone of inhibition at 4 µg/mL", "setting": "[9]", "value": 0, "unit": "mm"}, {"measurement": "zone of inhibition at 4 µg/mL", "setting": "[10]", "value": 0, "unit": "mm"}, {"measurement": "zone of inhibition at 16 µg/mL", "setting": "[11]", "value": 0, "unit": "mm"}, {"measurement": "zone of inhibition at 128 µg/mL", "setting": "[12]", "value": 8, "unit": "mm"}, {"measurement": "zone of inhibition at 16 µg/mL", "setting": "[13]", "value": 0, "unit": "mm"}, {"measurement": "zone of inhibition at 64 µg/mL", "setting": "[14]", "value": 4, "unit": "mm"}, {"measurement": "zone of inhibition at 128 µg/mL", "setting": "[15]", "value": 15, "unit": "mm"}, {"measurement": "zone of inhibition at 4 µg/mL", "setting": "[16]", "value": 0, "unit": "mm"}, {"measurement": "zone of inhibition at 4 µg/mL", "setting": "[17]", "value": 0, "unit": "mm"}, {"measurement": "zone of inhibition at 64 µg/mL", "setting": "[18]", "value": 5, "unit": "mm"}, {"measurement": "zone of inhibition at 512 µg/mL", "setting": "[19]", "value": 20, "unit": "mm"}, {"measurement": "logMIC", "setting": "[20]", "value": 0}, {"measurement": "MIC", "setting": "[20]; Klebsiella pneumoniae, 24 h", "value": 8, "unit": "µg/mL"}, {"measurement": "zone of inhibition at 64 µg/mL", "setting": "[21]", "value": 5, "unit": "mm"}, {"measurement": "zone of inhibition at 512 µg/mL", "setting": "[22]", "value": 12, "unit": "mm"}, {"measurement": "logMIC", "setting": "[23]", "value": 1.81}, {"measurement": "MIC", "setting": "[23]; Staphylococcus aureus, 24 h", "value": 64, "unit": "µg/mL"}, {"measurement": "logMIC", "setting": "[24]", "value": 0.95}, {"measurement": "MIC", "setting": "[24]; Pseudomonas aeruginosa, 24 h", "value": 9, "unit": "µg/mL"}, {"measurement": "zone of inhibition at 512 µg/mL", "setting": "[25]", "value": 19, "unit": "mm"}]}
